Results taken from ChEMBL document CHEMBL3098054, “The synthesis of novel taxoids for oral administration” (Bioorg Med Chem, 2014).

Experiments:
[1] = Apparent permeability from apical to basolateral side in human Caco2 cells at 10 uM after 90 mins by LC-MS/MS analysis; format: ADME, cell-based, Caco-2; details: Caco-2
[2] = test system: MCF7; experiment: Cytotoxicity against human MCF7 cells after 72 hrs by MTT assay; format: functional, cell-based; details: MCF7, 72 h
Outline: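 MCF-7 cells exposed to compound for 72 h and read by MTT. At least six replicate wells per assay, run on three separate occasions. IC₅₀ given as mean with standard deviation.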

[3] = test system: NCI-H460; experiment: Cytotoxicity against human NCI-H460 cells at 1 uM after 72 hrs by MTT assay; format: functional; details: NCI-H460, 72 h, read-out: GI
Outline: (§1)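 Cells plated at 2000–5000/well, attached overnight at 37 °C. DMSO stocks (100 mM) serially diluted in medium to a final 1 µM, tested in duplicate wells. Exposure 72 h at 37 °C, 5% CO₂. MTT (5 mg/mL, 10 µL) added for 4 h. Lysis in 10% SDS / 5% isopropanol / 0.012 N HCl, then OD read at 580–680 nm.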

[4] = test system: HeLa; experiment: Cytotoxicity against human HeLa cells at 1 uM after 72 hrs by MTT assay; format: functional; details: read-out: GI; outline: as §1
[5] = test system: HT-29; experiment: Cytotoxicity against human HT-29 cells at 1 uM after 72 hrs by MTT assay; format: functional; details: HT-29, 72 h, read-out: GI; outline: as §1
[6] = test system: A2780; experiment: Cytotoxicity against human A2780 cells at 1 uM after 72 hrs by MTT assay; format: functional; details: A2780, 72 h, read-out: GI; outline: as §1
[7] = test system: A-375; experiment: Cytotoxicity against human A375 cells at 1 uM after 72 hrs by MTT assay; format: functional; details: A-375, 72 h, read-out: GI
Outline: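 Cells plated at 2000–5000/well, attached overnight at 37 °C. DMSO stocks (100 mM) serially diluted in medium to a final 1 µM, tested in duplicate wells. MTT (5 mg/mL, 10 µL) added for 4 h. Lysis in 10% SDS / 5% isopropanol / 0.012 N HCl, then OD read at 580–680 nm.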

[8] = test system: HL-60; experiment: Cytotoxicity against human HL60 cells at 1 uM after 72 hrs by MTT assay; format: functional; details: HL-60, 72 h, read-out: GI; outline: as §1
[9] = test system: DU-145; experiment: Cytotoxicity against human DU145 cells at 1 uM after 72 hrs by MTT assay; format: functional; details: DU-145, 72 h, read-out: GI; outline: as §1
[10] = test system: MCF7; experiment: Cytotoxicity against human MCF7 cells at 1 uM after 72 hrs by MTT assay; format: functional; details: MCF7, 72 h, read-out: GI; outline: as §1

Row | Compound | Papp A→B at 1.5 h, 10 µM [1] | IC50 [2] | inhibition of growth at 1 µM [3] | inhibition of growth at 1 µM [4] | inhibition of growth at 1 µM [5] | inhibition of growth at 1 µM [6] | inhibition of growth at 1 µM [7] | inhibition of growth at 1 µM [8] | inhibition of growth at 1 µM [9] | inhibition of growth at 1 µM [10]
1 | CC[C@H]1OC(=O)[C@H](C)[C@@H](O[C@H]2C[C@@](C)(OC)[C@@H](O)[C@H](C)O2)[C@H](C)[C@@H](O[C@@H]2O[C@H](C)C[C@H](N(C)C)[C@H]2O)[C@](C)(O)C[C@@H](C)C(=O)[C@H](C)[C@@H](O)[C@]1(C)O [ERYTHROMYCIN] | 0.58 ×10⁻⁶ cm/s |  |  |  |  |  |  |  |  | 
2 | COC(=O)O[C@H]1C(=O)[C@]2(C)[C@@H](OC)C[C@H]3OC[C@@]3(OC(C)=O)[C@H]2[C@H](OC(=O)c2ccccc2)[C@]23OC(=O)O[C@H]2[C@H](OC(=O)[C@H](O)[C@@H](NC(=O)OC(C)(C)C)c2ccccc2)C(C)=C1C3(C)C | < 1.43 ×10⁻⁶ cm/s | 3.24 nM |  |  |  |  |  |  |  | 
3 | CO[C@H]1C(=O)[C@]2(C)[C@@H](OC)C[C@H]3OC[C@@]3(OC(C)=O)[C@H]2[C@H](OC(=O)c2ccccc2)[C@]23OC(=O)O[C@H]2[C@H](OC(=O)[C@H](O)[C@H](CC(C)C)NC(=O)OC(C)(C)C)C(C)=C1C3(C)C | 2.57 ×10⁻⁶ cm/s | 4.04 nM |  |  |  |  |  |  |  | 
4 | CO[C@H]1C[C@H]2OC[C@@]2(OC(C)=O)[C@H]2[C@H](OC(=O)c3ccccc3)[C@]3(O)C[C@H](OC(=O)[C@H](O)[C@@H](NC(=O)c4ccccc4)c4ccccc4)C(C)=C([C@@H](OC(=O)N(C)C)C(=O)[C@]12C)C3(C)C | 2.94 ×10⁻⁶ cm/s |  | 86.5% | 102% | 87.9% | 96.3% | 87.7% | 97.5% | 87.1% | 85.7%
5 | CO[C@H]1C[C@H]2OC[C@@]2(OC(C)=O)[C@H]2[C@H](OC(=O)c3ccccc3)[C@]34OC(=O)O[C@H]3[C@H](OC(=O)[C@H](O)[C@H](CC(C)C)NC(=O)OC(C)(C)C)C(C)=C([C@@H](OC(=O)N(C)C)C(=O)[C@]12C)C4(C)C | 1.07 ×10⁻⁶ cm/s | 6.44 nM |  |  |  |  |  |  |  | 
6 | CO[C@H]1C(=O)[C@]2(C)[C@@H](OC)C[C@H]3OC[C@@]3(OC(C)=O)[C@H]2[C@H](OC(=O)c2ccccc2)[C@]23OC(=O)O[C@H]2[C@H](OC(=O)[C@H](O)[C@@H](NC(=O)c2ccccc2)c2ccccc2)C(C)=C1C3(C)C | 1.48 ×10⁻⁶ cm/s | 6.93 nM | 87.9% | 101% | 89.4% | 96.7% | 90.8% | 96.6% | 87.8% | 96%
7 | COC(=O)O[C@H]1C[C@H]2OC[C@@]2(OC(C)=O)[C@H]2[C@H](OC(=O)c3ccccc3)[C@]34OC(=O)O[C@H]3[C@H](OC(=O)[C@H](O)[C@@H](NC(=O)OC(C)(C)C)c3ccccc3)C(C)=C([C@@H](OC)C(=O)[C@]12C)C4(C)C | 3.93 ×10⁻⁶ cm/s | 3.84 nM |  |  |  |  |  |  |  | 
8 | CO[C@H]1C(=O)[C@]2(C)[C@@H](OC(=O)N(C)C)C[C@H]3OC[C@@]3(OC(C)=O)[C@H]2[C@H](OC(=O)c2ccccc2)[C@]2(O)C[C@H](OC(=O)[C@H](O)[C@@H](NC(=O)c3ccccc3)c3ccccc3)C(C)=C1C2(C)C | 3.27 ×10⁻⁶ cm/s | 64.7 nM | 87.7% | 103% | 89.4% | 95.6% | 88.4% | 97.8% | 85.8% | 90.8%
9 | CO[C@H]1C(=O)[C@]2(C)[C@@H](OC(=O)N(C)C)C[C@H]3OC[C@@]3(OC(C)=O)[C@H]2[C@H](OC(=O)c2ccccc2)[C@]2(O)C[C@H](OC(=O)[C@H](O)[C@@H](NC(=O)OC(C)(C)C)c3ccccn3)C(C)=C1C2(C)C | 4.41 ×10⁻⁶ cm/s | 46.6 nM |  | 103% |  |  |  |  |  | 
10 | CO[C@H]1C[C@H]2OC[C@@]2(OC(C)=O)[C@H]2[C@H](OC(=O)c3ccccc3)[C@]34OC(=O)O[C@H]3[C@H](OC(=O)[C@H](O)[C@@H](NC(=O)OC(C)(C)C)c3ccccn3)C(C)=C([C@@H](OC(=O)N(C)C)C(=O)[C@]12C)C4(C)C | 4.68 ×10⁻⁶ cm/s | 14.3 nM |  |  |  |  |  |  |  | 
